Laboratory results reported in ChEMBL document CHEMBL3045766, “Potent nematicidal activity of phthalaldehyde, salicylaldehyde, and cinnamic aldehyde against Meloidogyne incognita” (J Agric Food Chem, 2013).
In brackets after ≈: the same amount, converted by molar mass. Activity calls are given as the source filed them. No cut-off for these calls is given here.

Assays:
Meloidogyne incognita [1] = experiment: Nematicidal activity against second-stage juveniles of Meloidogyne incognita (root-knot nematode) after 1 day by inverted microscopic analysis; assay type: functional, organism-based; conditions: 24 h
Method in brief: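 Stocks in methanol, diluted with water/Tween; double-strength solutions mixed 1:1 with 25 J2 per well (methanol ≤1% final), covered, dark, 28 °C, 1 day. Controls: water and water/Tween 0.2%. Paralysis corrected for water-control mortality; five replicates, experiment run twice; EC50 from log-logistic nonlinear regression.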

Meloidogyne incognita [2] = experiment: Nematicidal activity against second-stage juveniles of Meloidogyne incognita (root-knot nematode) after 1 hr by inverted microscopic analysis; assay type: functional
Method in brief: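 J2 motility assay: methanol stocks diluted in water/Tween, mixed 1:1 with 25 J2 per well (methanol ≤1% final), kept covered in dark at 28 °C; paralysis scored at 1 h over a concentration range to give EC100. Water and water/Tween 0.2% controls; five replicates, repeated twice.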

Meloidogyne incognita [3] = experiment: Nematicidal activity against second-stage juveniles of Meloidogyne incognita (root-knot nematode) assessed as microscopic fracture on cuticle at […] by scanning electron microscopic analysis; assay type: functional, organism-based
Method in brief: (§1)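 J2 juveniles were exposed to the aldehyde, with untreated J2 as negative controls. They were postfixed in 1% osmium tetroxide in 0.1 M cacodylate buffer for 1 h, washed in distilled water, and frozen in slush nitrogen. They were then freeze-dried under vacuum overnight (−70 °C rising to room temperature), sputter-coated with 10 nm gold and imaged by secondary-electron SEM at 15 kV.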

Meloidogyne incognita [4] = experiment: Nematicidal activity against second-stage juveniles of Meloidogyne incognita (root-knot nematode) assessed as smooth/stretched cuticle at […] by scanning electron microscopic analysis; assay type: functional, organism-based; method in brief: as §1
Meloidogyne incognita [5] = experiment: Nematicidal activity against second-stage juveniles of Meloidogyne incognita (root-knot nematode) assessed as macroscopic fracture on cuticle at […] by scanning electron microscopic analysis; assay type: functional, organism-based; method in brief: as §1
[6] = biological target: T1, Collagen (Meloidogyne javanica) (UniProt O01945); experiment: Covalent binding to Meloidogyne javanica (root-knot nematode) collagen 3 assessed as compound-protein adduct formation at 5 mM by HPLC-ESI-MS analysis
T1 sequence (whole entry): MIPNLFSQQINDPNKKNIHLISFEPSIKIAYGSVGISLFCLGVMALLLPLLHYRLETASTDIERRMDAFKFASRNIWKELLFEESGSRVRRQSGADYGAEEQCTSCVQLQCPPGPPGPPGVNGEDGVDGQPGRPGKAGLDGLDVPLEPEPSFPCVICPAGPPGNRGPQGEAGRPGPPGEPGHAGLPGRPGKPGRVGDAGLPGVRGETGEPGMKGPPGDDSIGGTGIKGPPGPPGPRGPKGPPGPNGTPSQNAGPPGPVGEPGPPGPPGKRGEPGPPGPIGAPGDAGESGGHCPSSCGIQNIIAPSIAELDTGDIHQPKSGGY
Method in brief: (§2)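 Aldehyde (final 1, 5 or 15 mM) incubated with probe peptide (0.5 mM) in 100 mM Tris-HCl pH 7.4, 25 °C, dark, 24 h, duplicate; stopped with TFA (0.1% final). Diluted in 0.1% TFA, analysed by HPLC-ESI-MS (C18, TFA water/acetonitrile gradient). Adducts quantified label-free as relative XIC peak area of each derivative versus sum of all derivatives; peptide-only control.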

[7] = biological target: T1, Collagen (Meloidogyne javanica); experiment: Covalent binding to Meloidogyne javanica (root-knot nematode) collagen 3 assessed as compound-protein adduct formation at 1 mM by HPLC-ESI-MS analysis; method in brief: as §2
[8] = biological target: T1, Collagen (Meloidogyne javanica); experiment: Covalent binding to Meloidogyne javanica (root-knot nematode) collagen 3 assessed as compound-protein adduct formation at 15 mM by HPLC-ESI-MS analysis; method in brief: as §2

SMILES | EC50 (Meloidogyne incognita [1]) | EC100 (Meloidogyne incognita [2]) | also measured
CCc1ccc(O)c(C=O)c1 | 53 µg/mL (≈ 353 µM) | >100 mg/L | 
CCCCCCCCCCCCCCCc1ccc(C=O)c(O)c1 | > 1000 µg/mL | >1000 mg/L | 
CCCCC/C=C/C=C/C=O | 12 µg/mL (≈ 78.8 µM) | >20 mg/L | Activity (Meloidogyne incognita [3]): inactive; Activity (Meloidogyne incognita [4]): Active; Activity (Meloidogyne incognita [5]): Active
COc1ccccc1C=O [2-METHOXYBENZALDEHYDE] | > 1000 µg/mL | >1000 mg/L | Activity [6]: 77%; Activity [7]: 74%
O=Cc1ccc2ccccc2c1 [2-NAPHTHALDEHYDE] | 13 µg/mL (≈ 83.2 µM) | >75 mg/L | 
O=Cc1ccccc1[N+](=O)[O-] [2-NITROBENZALDEHYDE] | 120 µg/mL (≈ 794 µM) | >200 mg/L | 
COc1ccc(C=O)cc1OC [3,4-DIMETHOXYBENZALDEHYDE] | > 1000 µg/mL | >1000 mg/L | Activity [6]: 70%; Activity [7]: 65%
CC(=O)c1ccc2c(c1)OCO2 [3,4-METHYLENDIOXY ACETOPHENONE] | > 500 µg/mL | >500 mg/L | 
O=Cc1cccc(C(=O)O)c1 [3-FORMYLBENZOIC ACID] | > 1000 µg/mL | >1000 mg/L | 
O=Cc1cccc(O)c1 [3-HYDROXYBENZALDEHYDE] | 31 µg/mL (≈ 254 µM) | >250 mg/L | 
O=Cc1ccc(O)cc1 [4-HYDROXYBENZALDEHYDE] | 75 µg/mL (≈ 614 µM) | 500 mg/L | 
O=Cc1ccccc1 [BENZALDEHYDE] | > 250 µg/mL | >100 mg/L | Activity [6]: 0%; Activity [8]: 6%; Activity [7]: 0%
Oc1ccccc1O [CATECHOL] | > 500 µg/mL | >500 mg/L | 
O=C(O)/C=C/c1ccccc1 [CINNAMIC ACID] | > 250 µg/mL | >250 mg/L | 
O=C/C=C\c1ccccc1 [CINNAMIC ALDEHYDE] | 12 µg/mL (≈ 90.8 µM) | >250 mg/L | 
CC(C)=CCC/C(C)=C/C=O [CITRAL] | 72 µg/mL (≈ 473 µM) | >250 mg/L | 
CCOP(=O)(SC(C)CC)N1CCSC1=O (configuration not stated) [FOSTHIAZATE] |  | 3 mg/L | 
O=Cc1ccco1 [FURFURAL] | 8 µg/mL (≈ 83.3 µM) | 11 mg/L | 
O=Cc1ccccc1O[C@@H]1O[C@H](CO)[C@@H](O)[C@H](O)[C@H]1O [HELICIN] | > 250 µg/mL | >250 mg/L | 
O=Cc1cccc(C=O)c1 [ISOPHTHALIC DICARBOXALDEHYDE] | 15 µg/mL (≈ 112 µM) | >100 mg/L | Activity [6]: 0%; Activity [8]: 0%; Activity [7]: 1%
c1ccc([C@H]2CN3CCSC3=N2)cc1 [LEVAMISOLE] | 4 µg/mL (≈ 19.6 µM) | >20 mg/L | 
COC(=O)c1ccccc1O [METHYL SALICYLATE] | > 1000 µg/mL | >1000 mg/L | 
O=Cc1ccccc1C=O [ORTHO-PHTHALALDEHYDE] | 11 µg/mL (≈ 82 µM) | >50 mg/L | 
C[C@@H]1O[C@@H](O[C@H]2C[C@@H](O)[C@]3(CO)[C@H]4[C@H](O)C[C@]5(C)[C@@H](C6=CC(=O)OC6)CC[C@]5(O)[C@@H]4CC[C@]3(O)C2)[C@H](O)[C@H](O)[C@H]1O [OUABAIN] | > 1000 µg/mL | >1000 mg/L | 
O=CCc1ccccc1 [PHENYLACETALDEHYDE] | 167 µg/mL (≈ 1390 µM) | 1000 mg/L | 
O=Cc1ccc2c(c1)OCO2 [PIPERONAL] | 44 µg/mL (≈ 293 µM) | >100 mg/L | Activity [6]: 30%; Activity [7]: 5%
O=Cc1ccc(O)c(O)c1 [PROTOCATECHUALDEHYDE] | > 1000 µg/mL | >1000 mg/L | Activity [6]: 89%; Activity [8]: 73%; Activity [7]: 72%
Cn1c2cccc(=O)c-2nc2ccccc21 [PYOCYANIN] | 72 µg/mL (≈ 342 µM) | >250 mg/L | 
O=Cc1ccccc1O [SALICYLADEHYDE] | 11 µg/mL (≈ 90.1 µM) | >25 mg/L | Activity (Meloidogyne incognita [3]): inactive; Activity [6]: 57%; Activity [7]: 61%; Activity (Meloidogyne incognita [4]): Active; Activity (Meloidogyne incognita [5]): Active
COc1cc(C=O)ccc1O [VANILLIN] | > 1000 µg/mL | >1000 mg/L | 
